Results from PMC4059259 (Journal of Medicinal Chemistry, 2014).
Entries after “also recorded” stand apart in the source; their conditions may differ.

Legend:
[1] = tested on: early liver stage parasites; settings: cited from earlier work
human cell lines = settings: ref PubChem AID: 660872, 685525, and 449705; cited from earlier work
P. falciparum 3D7 = assay: SYBR green I growth inhibition assay, blood stage; type: cell-based; settings: Plasmodium falciparum, 3D7, read-out: IC50 in a third experiment
[2] = tested on: P. falciparum blood stage; assay: Parasite morphology in blood smears; type: cell-based; settings: treatment concentration and duration used in the study (50 μM, 5 h)
Outline: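 Asynchronous FCR3 blood-stage culture (25% parasitemia; 37 °C, 2% hematocrit, RPMI with 10% human serum, 3% CO2/5% O2) washed in serum-free starvation medium. Resuspended in complete medium with 50 μM test compound or DMSO, or in starvation medium with DMSO, for 5 h. Morphology viewed by light microscopy at 100× at harvest.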

PfAtg8 = assay: Immunoblot analysis of PfAtg8 in P. falciparum blood stage; type: cell-based; settings: for delipidation of PfAtg8 (immunoblot): 6 hours
[3] = tested on: P. falciparum 3D7-GFP liver stage; assay: In vitro infection of human hepatocytes; type: cell-based; settings: for decrease in proportion of hepatocytes infected with P. falciparum 3D7-GFP (GFP+/PI−): 72 h post infection
[4] = tested on: Plasmodium yoelii liver stage cultures; settings: screening concentration 10 μM; ref PubChem AID: 602118 and 602156, 18, 19; cited from earlier work
[5] = target: T1, PfAtg8-PfAtg3 interaction (Plasmodium falciparum, UniProt Q8IJK2, C119S/C122S/C32I); assay: MMV SPR competition assay; type: binding, P. falciparum; settings: read-out: inhibition of the PfAtg8-PfAtg3 interaction in primary SPR screen
T1 sequence (Q8IJK2 1-124 C32I/C119S/C122S): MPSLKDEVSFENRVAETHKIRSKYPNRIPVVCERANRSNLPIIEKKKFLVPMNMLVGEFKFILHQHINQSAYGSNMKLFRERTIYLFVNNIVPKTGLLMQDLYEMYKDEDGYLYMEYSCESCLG
T1 sequence (C0H519 1-313 partner): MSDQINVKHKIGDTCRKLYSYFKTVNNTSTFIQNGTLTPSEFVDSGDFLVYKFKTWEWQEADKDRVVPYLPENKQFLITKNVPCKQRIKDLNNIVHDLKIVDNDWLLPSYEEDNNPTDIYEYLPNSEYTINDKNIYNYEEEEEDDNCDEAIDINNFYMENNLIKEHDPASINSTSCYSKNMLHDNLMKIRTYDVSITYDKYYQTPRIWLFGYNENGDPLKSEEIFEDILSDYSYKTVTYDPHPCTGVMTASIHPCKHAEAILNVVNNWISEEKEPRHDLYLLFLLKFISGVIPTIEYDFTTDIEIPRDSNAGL
Outline: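 MBP-PfAtg3 immobilized on a CM5 chip, with MBP on the reference flowcell. Test compound (final 5 μM) or DMSO was mixed with 300 nM His6-PfAtg8CM in PBS pH 7.4 with 0.01% P20, final DMSO 3%, and injected. Binding read as SPR response versus DMSO control. Surface regenerated with 2 M MgCl2 between injections.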

PfAtg8^CM = target: T2, PfAtg8^CM (Plasmodium falciparum, UniProt Q8IJK2, C119S/C122S/C32I); assay: Direct binding of 1 to immobilized PfAtg8^CM by SPR; design: species or system P. falciparum
T2 sequence (Q8IJK2 1-124 C32I/C119S/C122S): T1 sequence (Q8IJK2 1-124 C32I/C119S/C122S)
Outline: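 SPR direct binding: His12-PfAtg8CM captured on a nickel-preconditioned NTA chip to 3000 RU. Two-fold dilution series of test compound (top 75 μM) injected at 40 μL/min in PBS pH 7.4 with 0.01% P20 and 3% DMSO. Double referencing with interspersed blanks; DMSO calibration curve; binding constants fitted.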

HC-04 cells = assay: Viability of HC-04 cells; type: cell-based, human; settings: 30 μM
PfAtg3 = target: T3, PfAtg3 (Plasmodium falciparum, UniProt C0H519); assay: Direct binding of protein to immobilized 8 by SPR; design: species or system P. falciparum; settings: data not shown
T3 sequence (C0H519 1-313): T1 sequence (C0H519 1-313 partner)
Outline: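 Test compound captured on a neutravidin-coated SPR flowcell (130 RUs), with a control ligand on the reference flowcell (150 RUs). His6-PfAtg3 injected in duplicate in 10 mM HEPES pH 7.5, 150 mM NaCl, 0.05% P20. Regeneration after each cycle with 20 mM HEPES pH 7.4, 1% w/v SDS.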

Cn1cnc(N)c2ncnc1-2 [3-methyladenine]
effect on conversion of parasite into trophozoite form [1]: delay conversion of the parasite into its trophozoite form

Cc1ccc(Nc2nc(-c3ccccn3)cs2)cc1 [Compound 1, N-(4-methylphenyl)-4-pyridin-2-yl-1,3-thiazol-2-amine]
reported cytotoxicity in human cell lines (human cell lines): much lower than that of compounds 2 or 3 | IC50 (P. falciparum 3D7): 3.3 µM | parasite morphology [2]: parasite morphology appeared normal | delipidation of PfAtg8 (immunoblot) (PfAtg8; 12.5 μM): dose-dependent increase in delipidation of PfAtg8 | delipidation of PfAtg8 (immunoblot) (PfAtg8; 25 μM): unlipidated PfAtg8 is the predominant species | PfAtg8 protein levels (immunoblot) (PfAtg8; 50 μM (cytocidal, high levels), 5 h, FCR3): drastic increase in PfAtg8 protein levels | intensity of GFP fluorescence in infected hepatocytes ([3]; 3 μM and 30 μM): dose-dependent reduction | decrease in proportion of hepatocytes infected with P. falciparum 3D7-GFP (GFP+/PI−) ([3]; 3 μM): but not with 3 μM | decrease in proportion of hepatocytes infected with P. falciparum 3D7-GFP (GFP+/PI−) ([3]; 30 μM): ~50% | inhibition of P. yoelii liver stage [4]: ≤ 50% | inhibition at 5 µM [5]: ≥ 25% | direct binding to PfAtg8^CM (SPR response) (PfAtg8^CM): dose-dependent increase in SPR response; also recorded: directly binds to PfAtg8 | cell death in HC-04 cells (HC-04 cells): did not observe cell death

CSc1ccccc1C(=O)Nc1nc(-c2ccccn2)cs1 [Compound 2, 2-methylsulfanyl-N-(4-pyridin-2-yl-1,3-thiazol-2-yl)benzamide]
inhibition at 5 µM [5]: ≥ 25%

O=C(Nc1nc(-c2ccccn2)cs1)c1ccccc1Br [Compound 3, 2-bromo-N-(4-pyridin-2-yl-1,3-thiazol-2-yl)benzamide]
inhibition at 5 µM [5]: ≥ 25%

Cc1ccc(-c2cc3c(SCC(=O)Nc4cc(C(F)(F)F)ccc4Cl)nccn3n2)cc1 [Compound 4, N-[2-chloro-5-(trifluoromethyl)phenyl]-2-[2-(4-methylphenyl)pyrazolo[1,5-a]pyrazin-4-yl]sulfanylacetamide]
inhibition at 5 µM [5]: ≥ 25%

CN(C)c1ccc(N2C(N)=NC(N)=NC2(C)C)cc1 [Compound 5, 1-[4-(dimethylamino)phenyl]-6,6-dimethyl-1,3,5-triazine-2,4-diamine]
inhibition at 5 µM [5]: ≥ 25%

Brc1ccc(Nc2nc3ccccc3nc2Nc2ccc(Br)cc2)cc1 [Compound 6, 2-N,3-N-bis(4-bromophenyl)quinoxaline-2,3-diamine]
inhibition at 5 µM [5]: ≥ 25%

O=C(CCCC[C@H]1SC[C@H]2NC(=O)N[C@H]21)NCCCCCC(=O)NNCc1ccc(C(=O)Nc2nc(-c3ccccn3)cs2)cc1 [Compound 8, 4-[[2-[6-[5-[(3aR,4R,6aS)-2-Oxo-1,3,3a,4,6,6a-hexahydrothieno[3,4-d]imidazol-4-yl]pentanoylamino]hexanoyl]hydrazinyl]methyl]-N-(4-pyridin-2-yl-1,3-thiazol-2-yl)benzamide]
binding of recombinant PfAtg3 to immobilized 8 (PfAtg3): did not bind
